# Most compounds without a hit are left out; they make up all but 3% or so of the library.
# TRPC6 inh – inhibitors of mouse TRPC6 channel; hit rate 1.1% among 310,000; HEK293-TRPC6, membrane potential dye, ACh-evoked depolarization; active compounds read low; Q61143; B-score at 10 µM;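 active = B-score under library mean minus 3 SD, initial fluorescence not abnormally high, positive integrated signal ratio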;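 also: B-score derived from integrated fluorescence ratio over the kinetic read; more negative B-score means stronger inhibition of depolarization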
# TRPC6 act – activates the mouse TRPC6 cation channel; HEK293-TRPC6 membrane potential dye fluorescence; active compounds read high; B-score at 10 µM; Q61143; hit rate 0.13% among 310,000;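 active = B-score of the integrated fluorescence ratio above library mean plus 3 SD, and starting fluorescence ratio within library mean plus 5 SD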;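 also: higher score means more depolarization so channel activation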
# TRPC4 agonist – TRPC4 (mouse) channel activation; Q9QUQ5; HEK293 TRPC4beta/mu-opioid, Fluo4 calcium fluorescence; active compounds read high; B-score at 10 µM; hit rate 0.49% among 310,000;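 active = B-score above 5 SD of library B-scores, and initial fluorescence ratio not above library mean plus 5 SD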;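 also: positive B-score marks a calcium rise read as TRPC4 activation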
# Target sequence (Q9QUQ5 whole entry, looked up): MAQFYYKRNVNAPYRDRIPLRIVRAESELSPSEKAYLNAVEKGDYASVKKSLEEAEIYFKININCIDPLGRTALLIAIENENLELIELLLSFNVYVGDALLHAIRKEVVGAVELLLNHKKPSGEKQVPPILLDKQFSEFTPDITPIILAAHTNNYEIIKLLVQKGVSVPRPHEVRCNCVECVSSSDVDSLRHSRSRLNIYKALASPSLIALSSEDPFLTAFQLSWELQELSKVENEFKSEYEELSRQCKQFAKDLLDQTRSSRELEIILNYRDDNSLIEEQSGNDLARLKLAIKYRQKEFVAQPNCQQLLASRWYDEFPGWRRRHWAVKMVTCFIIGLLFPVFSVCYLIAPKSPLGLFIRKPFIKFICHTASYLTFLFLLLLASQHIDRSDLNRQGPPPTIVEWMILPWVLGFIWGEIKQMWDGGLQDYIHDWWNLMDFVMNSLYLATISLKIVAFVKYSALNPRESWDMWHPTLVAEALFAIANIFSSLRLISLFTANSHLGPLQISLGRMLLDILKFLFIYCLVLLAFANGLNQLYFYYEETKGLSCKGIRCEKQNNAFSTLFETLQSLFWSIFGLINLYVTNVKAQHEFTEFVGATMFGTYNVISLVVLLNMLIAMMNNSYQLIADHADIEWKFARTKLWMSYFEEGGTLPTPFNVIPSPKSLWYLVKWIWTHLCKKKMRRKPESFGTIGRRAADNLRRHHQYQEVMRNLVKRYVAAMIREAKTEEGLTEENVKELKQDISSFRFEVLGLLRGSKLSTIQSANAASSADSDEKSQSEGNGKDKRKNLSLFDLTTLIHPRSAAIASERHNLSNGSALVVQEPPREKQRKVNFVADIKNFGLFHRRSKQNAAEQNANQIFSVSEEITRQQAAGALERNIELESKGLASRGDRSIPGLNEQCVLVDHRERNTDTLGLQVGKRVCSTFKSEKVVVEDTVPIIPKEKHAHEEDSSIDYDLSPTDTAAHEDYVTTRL
#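 Assay system: HEK293 stable line with TRPC4beta plus mu-opioid receptor. Times: dye 45 min RT, read 110 s. Measured by: kinetic Fluo4 calcium fluorescence. Measure: B score of integrated ratio. Controls: assay buffer as low control, maximal DAMGO as high control.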
# TRPC4 inh – inhibitors of mouse TRPC4 channel; Q9QUQ5; HEK293 TRPC4beta/mu-opioid, DAMGO-evoked Fluo4 calcium flux; active compounds read low; B-score at 10 µM; hit rate 0.39% among 300,000; AID 2247;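 active = B-score over 3 SD under the library average, no early fluorescence shift, positive overall ratio signal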
#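 Test system – stable TRPC4beta/mu-opioid receptor HEK293 cells · Probe or stimulus – DAMGO, a submaximal dose followed by a maximal one · Dosing – one concentration per compound · Signal – Fluo4 calcium fluorescence by kinetic imaging, 5 s 1 Hz baseline · Evaluation – per-well B score of integrated baseline-normalized Fluo4 ratio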
# Kir21 inh – blocks the mouse Kir2.1 inward-rectifier potassium channel | P35561 | HEK293-Kir2.1, FluxOR thallium flux fluorescence; active compounds read low | B-score at 10 µM | hit rate 0.85% among 310,000 | AID 1672;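 active = fluorescence ratio B-score at or below minus 3 SD of library scores, with starting-brightness B-score within 2 SD, cut at about -4.2 in these data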;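 also: channel flux triggered by added potassium and thallium sulfate stimulus; B-score of peak minus minimum fluorescence over baseline after thallium stimulus; more negative B-score means stronger Kir2.1 block with less thallium influx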
# TRPC4 potent – TRPC4 (mouse) allosteric potentiation; HEK293 TRPC4beta/mu-opioid, DAMGO EC20, Fluo-4 Ca2+ flux; active compounds read high; B-score at 10 µM; hit rate 0.42% among 310,000;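 active = B-score of calcium response area above 5 SD of library B-scores, with initial fluorescence ratio within 5 SD of library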;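 also: B-score of integrated fluorescence ratio over time as area under calcium response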
# TRPC4 spec 2 – mouse TRPC4 off-target activity of TRPC6 inhibitors, second screen. shares compounds with TRPC6 inh. HEK293 TRPC4/MOR, membrane potential dye fluorescence; channel activated by saturating DAMGO dose. inhibition, % at 10 µM. hit rate 42% among 920. AID 2776;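 active = compounds whose fluorescence signal differed from control wells by over 3 SD, either direction, in both duplicate plates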
# TRPC4 spec – tests whether TRPC6 inhibitors also affect mouse TRPC4; shares compounds with TRPC6 inh; HEK293 TRPC4/mu-opioid, membrane potential fluorescence; activity change, negative = inhibition, % at 10 µM; hit rate 61% among 920; AID 2777;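 active = rise or fall in signal beyond 3 SD of buffer-only wells in both replicate plates, either sign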;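 also: integrated kinetic ratio of fluorescence range over baseline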
# HEK293 MPD ctr 2-1 – second check of TRPC6 inhibitor effects in parental HEK293 cells | shares compounds with TRPC6 inh | parental HEK293 membrane potential dye fluorescence; maximal acetylcholine challenge after compound addition | signal change vs control, % at 10 µM | hit rate 31% among 920 | AID 2779;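 active = membrane potential signal moving either way by over 3 SD of the maximum-effect control, in both duplicate plates, meaning non-specific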
# HEK293 MPD ctr-1 – counter-screen for TRPC6 inhibitors: effect in parental HEK293 cells; hit rate 60% among 920; shares compounds with TRPC6 inh; AID 2780; parental HEK293 membrane potential dye fluorescence; membrane potential signal change, % at 10 µM;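 active = membrane potential signal shifting up or down by more than 3 SD of buffer-only wells, on both duplicate plates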
# HEK293 MPD ctr-2 – parental HEK293 nonspecific activity of TRPC6 modulators | shares compounds with TRPC6 inh | membrane potential dye fluorescence | membrane potential signal change, % at 10 µM | hit rate 51% among 2,400 | AID 488924;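 active = membrane potential signal moves up or down beyond 5 SD from buffer-only wells, on both duplicate plates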
# HEK293 MPD ctr 2-2 – second check of TRPC6 modulator effects in parental HEK293 cells; shares compounds with TRPC6 inh; membrane potential dye fluorescence; after compound, maximal acetylcholine stimulation; inhibition, % at 10 µM; hit rate 14% among 2,400;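 active = membrane potential signal drops by more than 5 SD from the mean control signal, in both duplicate plates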;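 also: plate controls were acetylcholine ECmax control wells for no effect and buffer only wells for full effect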
# TRPC4/MOR mod – selectivity of TRPC6 modulators against mouse TRPC4. percent change from control (negative = decrease, positive = increase), % at 10 µM. shares compounds with TRPC6 inh. AID 488927. HEK293 TRPC4/mu-opioid, membrane potential fluorescence. hit rate 69% among 2,400;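 active = membrane potential signal moved up or down beyond 5 SD of buffer control wells, in both duplicate plates, actives on both sides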;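 also: plate controls were assay buffer wells for no effect and DAMGO maximal-effect wells for full effect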
# TRPC4/MOR inh 2 – second selectivity test of TRPC6 modulators against mouse TRPC4; inhibition, % at 10 µM; shares compounds with TRPC6 inh; HEK293 TRPC4/mu-opioid, membrane potential dye fluorescence; stimulated with maximal-effect DAMGO; AID 488928; hit rate 55% among 2,400;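 active = drop in membrane potential signal beyond 5 SD of the control wells in both duplicate plates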;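 also: TRPC4 counter screen for TRPC6 hits run under conditions tuned for TRPC6 not TRPC4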
# TRPC6 block conf – confirmation of mouse TRPC6 inhibitors; shares compounds with TRPC6 inh; HEK293-TRPC6, membrane potential dye, ACh-evoked depolarization; inhibition, % at 10 µM; hit rate 43% among 3,300; AID 488960;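 active = fluorescence ratio falls more than 5 SD below the full-stimulation control mean, in both duplicate runs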;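 also: integrated fluorescence ratio of peak minus minimum over baseline after agonist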
# TRPC6 act confirm – confirmation of mouse TRPC6 activators | shares compounds with TRPC6 inh | HEK293-TRPC6 membrane potential dye fluorescence, FDSS | activation, % at 10 µM | hit rate 11% among 2,800 | AID 488961;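 active = ratio signal rise beyond 5 SD above unstimulated control wells' mean, seen in both duplicate runs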;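 also: plate controls were buffer EC0 wells for no effect and acetylcholine ECmax response for full effect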
# * hit, by the source's call; i = inactive; x = not tested or not shown; + = active, no number.
SMILES,TRPC6 inh,TRPC6 act,TRPC4 agonist,TRPC4 inh,Kir21 inh,TRPC4 potent,HEK293 MPD ctr-2,HEK293 MPD ctr 2-2,TRPC4/MOR mod,TRPC4/MOR inh 2,TRPC6 block conf,TRPC6 act confirm,others
O=c1cc(C(F)(F)F)[nH]c(=S)n1-c1ccccc1,i,i,i,i,2.2,i,x,x,x,x,x,x,
S=C1N(c2ccccc2)C(c2ccc(Cl)cc2)N2CCCN12 (stereo not drawn),-8.74*,i,i,i,-0.88,i,x,x,x,x,67.9%*,i,TRPC4 spec 2=i;TRPC4 spec=i;HEK293 MPD ctr 2-1=30.0%*;HEK293 MPD ctr-1=i
CCOC(=O)c1cnc2ccc(C)cc2c1NCCN1CCOCC1,-5.06*,i,i,i,-0.03,i,i,i,15.0%*,34.0%*,42.5%*,i,
CN1CCN(c2ccccc2NC(=O)c2cc3ccccc3o2)CC1,-12.8*,i,i,i,-0.21,i,x,x,x,x,71.9%*,i,TRPC4 spec 2=25.0%*;TRPC4 spec=-21.8%*;HEK293 MPD ctr 2-1=i;HEK293 MPD ctr-1=-212.0%*
CCCCOC(=O)c1ccc(NC(=O)c2ocnc2C)cc1,-6.68*,i,i,i,0.78,i,x,x,x,x,i,i,TRPC4 spec 2=i;TRPC4 spec=i;HEK293 MPD ctr 2-1=i;HEK293 MPD ctr-1=i
O=C(c1ccccc1)N(c1ccccc1)C1C=CS(=O)(=O)C1 (stereo not drawn),-6.27*,i,i,i,0,i,i,i,i,i,i,i,
O=C(Nc1ccccc1)N1CCN(c2nc3ccccc3s2)CC1,i,i,43*,i,-2.26,i,x,x,x,x,x,x,
CN1CCN(/N=C/c2ccc(-c3ccc([N+](=O)[O-])cc3Cl)o2)CC1,i,12.9*,i,i,-1.13,i,259.5%*,i,39.0%*,i,i,91.5%*,
Cc1ccc(S(=O)(=O)N2CCC3(CC2)OCCO3)s1,i,i,i,i,0.46,i,x,x,x,x,x,x,
O=C1/C(=C\c2cc([N+](=O)[O-])ccc2O)SC(=S)N1Cc1ccc(Cl)cc1,i,50.7*,137*,i,-12.4,21*,+,i,283.5%*,i,i,177.5%*,
CN1CCN(c2nc(-c3cccs3)nc3ccccc23)CC1,-8.25*,i,i,i,0.45,i,x,x,x,x,68.7%*,i,TRPC4 spec 2=32.5%*;TRPC4 spec=-28.1%*;HEK293 MPD ctr 2-1=i;HEK293 MPD ctr-1=-344.5%*
Cc1ccc2nc(C)cc(Nc3ccc4c(c3)OCCO4)c2c1,-6.34*,i,i,-8*,-3,i,-72.0%*,i,i,67.0%*,64.0%*,i,
Cc1ccc2cc(C=C(C#N)C#N)c(N3CCCCC3)nc2c1,-7.1*,i,i,i,-1.1,i,x,x,x,x,i,i,TRPC4 spec 2=i;TRPC4 spec=i;HEK293 MPD ctr 2-1=i;HEK293 MPD ctr-1=i
CN(CC(=O)Nc1cccc(F)c1)C(=O)CCCN1C(=O)c2cccc3cccc(c23)C1=O,i,i,i,i,-0.54,i,x,x,x,x,x,x,
Cc1c(C(=O)N2CCOCC2)sc(NC(=O)CCl)c1C#N,i,i,i,i,-1.32,i,x,x,x,x,x,x,
O=C(c1ccc(C(F)(F)F)cc1)N1CCC(=O)N(C(COCc2ccccc2)Cc2ccccc2)CC1 (stereo not drawn),i,i,i,i,-2,i,x,x,x,x,x,x,
CCCNC(=O)c1nn2cc(Br)cnc2c1Br,i,i,i,i,-0.37,i,x,x,x,x,x,x,
COc1cc([N+](=O)[O-])ccc1-c1ccc(/C=N\n2cnnc2)o1,-9.29*,i,i,i,1.18,i,i,i,-61.0%*,39.0%*,i,i,
COc1cc(-c2nc3ccc(C)cn3c2Nc2ccc3c(c2)OCCO3)ccc1O,-8.45*,i,i,i,2.02,i,x,x,x,x,i,i,TRPC4 spec 2=54.0%*;TRPC4 spec=-10.6%*;HEK293 MPD ctr 2-1=i;HEK293 MPD ctr-1=-322.5%*
CCC(C)(C)n1nnnc1C(c1ccc2ncccc2c1)N1CCCC(C)C1 (stereo not drawn),-7.22*,i,i,i,-1.68,i,x,x,x,x,i,x,TRPC4 spec 2=i;TRPC4 spec=27.2%*;HEK293 MPD ctr 2-1=i;HEK293 MPD ctr-1=15.7%*
Cc1ccccc1OCC(=O)NCCCNC(=O)c1ccccn1,i,i,i,i,0.91,i,x,x,x,x,x,x,
Cc1cccc(NC(=O)CN(C)S(=O)(=O)c2cccc3nsnc23)c1C,-5.52*,i,i,i,0.08,i,i,i,16.0%*,28.5%*,i,i,
N=c1c(C(=O)NCC2CCCO2)cc2c(=O)n3ccccc3nc2n1Cc1ccccc1Cl (stereo not drawn),-6.71*,i,i,i,-0.69,78*,x,x,x,x,i,i,TRPC4 spec 2=47.5%*;TRPC4 spec=i;HEK293 MPD ctr 2-1=i;HEK293 MPD ctr-1=-456.0%*
CN1CCCC(OC(=O)c2cccc(S(=O)(=O)N3CCCCCC3)c2)C1 (stereo not drawn),i,i,i,i,-1.57,i,x,x,x,x,x,x,
O=C(Nc1nc2ccccc2n1CCN1CCCCC1)C1CCCCC1,i,i,i,i,-0.17,i,x,x,x,x,x,x,
Cc1cccn2c(=O)c3cc(C(=O)NC4CCCCC4)c(=N)n(CCN4CCOCC4)c3nc12,i,i,i,i,0.05,i,x,x,x,x,x,x,
O=C(NCCCn1ccnc1)c1ccc(Cl)cc1[N+](=O)[O-],i,i,i,i,-1.49,i,x,x,x,x,x,x,
